High-throughput results: PubChem, several laboratories
Most compounds without a hit are left out; they make up all but 1.1% or so of the library.
hK5 inh: kallikrein 5 (human) inhibition | Q9Y337 | inhibition, % at 5 µM | AID 873 | 0.59% of 210,000 active | recombinant hK5, fluorogenic AMC substrate cleavage;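 active means inhibition of 40% or more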;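 further: 0% = enzyme controls without compound and 100% = no-enzyme blanks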
Target sequence (Q9Y337 67-293 limits assumed): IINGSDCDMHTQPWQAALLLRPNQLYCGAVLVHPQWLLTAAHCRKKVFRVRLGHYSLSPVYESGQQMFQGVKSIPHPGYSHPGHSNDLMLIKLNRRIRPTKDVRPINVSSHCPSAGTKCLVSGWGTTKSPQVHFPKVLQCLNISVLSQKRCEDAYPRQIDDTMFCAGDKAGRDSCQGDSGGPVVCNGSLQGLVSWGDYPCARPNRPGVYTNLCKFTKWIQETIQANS
FXIIa inh 1536: blocks human coagulation factor XIIa protease activity; P00748; inhibition, % at 5 µM; 0.3% of 220,000 active; AID 800; purified FXIIa, Boc-QGR-AMC fluorogenic substrate, 2 h; in the data active means inhibition above about 40%;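 further: 0% = enzyme with no compound and 100% = blank without enzyme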
FXIa inh: blocks human coagulation factor XIa protease activity | P03951 | purified FXIa, Boc-Glu-Ala-Arg-AMC fluorogenic substrate | inhibition, % at 5 µM | 0.14% of 220,000 active | AID 798;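 active means inhibition of at least 40%; inactive means inhibition below 40%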;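 further: fluorescence of freed AMC excited at 355 nm; 0% = enzyme without compound and 100% = no enzyme blank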
Furin inhibitor: human furin inhibition; inhibition, % at 20 µM or 30 µM; P09958; 0.061% of 220,000 active; AID 463115; purified furin, fluorogenic substrate cleavage; in the data active means inhibition above about 25%
Thrombin inh: inhibitors of human thrombin. alpha-thrombin, Boc-VPR-AMC fluorogenic substrate cleavage. inhibition, % at 5 µM. 0.26% of 220,000 active;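 active means inhibition at or above 40%; inactive means inhibition below 40%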;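 further: 0% = enzyme with no compound and 100% = wells without enzyme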
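Material: Human alpha-thrombin protein | Buffer or medium: pH 7.5 Tris-saline with Tween 20 | Reagent: Boc-VPR-AMC substrate, 15 µM final | Schedule: Reaction at ambient temperature | Detection: AMC fluorescence at 355 nm excitation and 460 nm emission | Evaluation: Percent inhibition scaled between no-compound controls and no-enzyme blanks | Controls: no-compound enzyme wells and no-enzyme blanks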
An asterisk follows results filed as active; / = not tested or not shown.

SMILES	hK5 inh	FXIIa inh 1536	FXIa inh	Furin inhibitor	Thrombin inh
Cc1cc(Cl)ccc1OCCCC(=O)N1CCOCC1	-14.4	1.2	4.8	28.8*	-3.5
Cc1ccccc1C(=O)NC1CC(C)(C)NC(C)(C)C1	57.9*	16.9	2.8	-21.8	33.1
c1ccc2oc(-c3ccn[nH]3)cc2c1	2.6	2.0	7.6	-18.3	-3.3
O=C(NCCN1CCOCC1)c1c[nH]c2ccc(S(=O)(=O)N3CCOCC3)cc2c1=O	-10.6	15.4	3.0	-24.7	-0.7
O=C(Nc1ccccc1)ON=C1CCCC1	0.6	8.4	12.4	-16.4	-0.4
COc1cccc(/C=N/n2c(N)c(S(=O)(=O)c3cccs3)c3nc4ccccc4nc32)c1OC	8.9	44.2*	4.5	-15.9	17.7
OC[C@@H](O)[C@H](O)C(/C=N/Nc1ccccc1)=N\Nc1ccccc1	4.3	13.7	1.7	-2.1	4.8
COc1cccc2cc(C(=O)NCC3CCCO3)c(=O)oc12 (stereo not drawn)	44.0*	16.8	13.8	-15.4	104.0*
CSc1ccccc1Sc1cc(C(=O)O)c2ccccc2n1	1.8	22.0	18.8	-12.2	-4.3
CC(=O)Nc1c(C(=O)O)[nH]c2ccccc12	72.5*	18.4	6.5	-15.6	3.8
O=C(Oc1ccc2c3c(c(=O)oc2c1)CCC3)c1ccco1	-10.4	71.3*	32.8	-62.6	24.3
Nn1c(SCC(=O)N2CCN(S(=O)(=O)c3ccccc3)CC2)nnc1-c1cccs1	-3.8	11.6	-3.0	-1.3	-4.0
COC(=O)CCC/C=C1/SCC(NC(=O)c2ccccc2)/C1=N/O (stereo not drawn)	-4.9	8.4	-0.1	-30.0	0.5
Cc1cc(C(=O)Cn2nc(C(=O)O)c3ccccc3c2=O)c(C)n1-c1cccc(C(F)(F)F)c1	24.0	23.9	71.7*	-8.3	16.7
CSc1cccc(NC(=O)CN(C)S(=O)(=O)c2ccc(C)cc2)c1	17.4	22.8	10.8	-7.3	13.8
CCOc1cc(Br)ccc1S(=O)(=O)NCc1ccccc1	-5.4	19.3	4.9	-5.7	5.5
Cc1ccc(C)c(NC(=O)c2nnn(Cc3ccccc3C)c2N)c1	-6.4	15.6	0.2	-20.2	1.9
COc1ccc(-c2cc(C(F)(F)F)c(C#N)c(SCC(=O)O)n2)cc1OC	48.5*	18.2	35.2	1.1	9.2
O=C(O)Cc1ccc(NC(=O)CCN2C(=O)c3ccc([N+](=O)[O-])cc3C2=O)cc1	-1.6	99.6*	1.2	-13.6	-9.0
Cc1cc(N2C(=O)CC(Cc3ccccc3)C2=O)no1 (stereo not drawn)	-20.6	-4.0	4.2	-18.7	-5.2
COc1ccc(NC(=S)N/N=C2\CC(C)(C)Oc3ccc(O)cc32)cc1	-23.2	1.0	9.8	13.3	3.0
O=C(NCc1ccccc1)C1=C[C@@H](c2coc3ccccc3c2=O)C[C@@H](OCCCCO)O1	6.1	13.8	1.4	-18.1	41.4*
CC1CCCC(NC(=O)COC(=O)[C@@H](NC(=O)c2ccco2)C(C)C)C1C (stereo partly drawn)	11.5	7.3	-0.2	-34.1	-2.6
COc1ccc(CCNS(=O)(=O)c2cccc(C)c2)cc1OC	1.3	12.5	3.5	-16.5	-6.7
CCOc1ccc(NC(=O)CCN2CCN(S(=O)(=O)c3ccc(Cl)cc3)CC2)cc1	55.3*	20.7	-2.8	-25.3	28.0
SMILES	hK5 inh	FXIIa inh 1536	FXIa inh	Furin inhibitor	Thrombin inh
O=C(O)c1ccc(NC2=C(Cl)C(=O)c3ccccc3C2=O)cc1	80.9*	43.3*	13.5	-2.0	22.8
Oc1ccc(/C=N/N2CCN(C3c4ccccc4-c4ccccc43)CC2)c(O)c1	-1.8	25.9	47.7*	-10.5	21.7
COc1ccc(CCNC(=O)C2CCC(CNS(=O)(=O)c3ccc(F)cc3)CC2)cc1OC (stereo not drawn)	-4.7	-0.5	-5.0	-22.0	-7.7
COCC1CCCN(C(=O)c2ccc(OC3CCN(Cc4ccccn4)CC3)cc2)C1 (stereo not drawn)	1.8	10.4	7.5	-32.1	-7.2
O=C(CSc1nc2nc[nH]c2c(=O)[nH]1)NC1CCCCC1	-19.9	-2.1	-11.0	-13.7	45.8*
O=c1cc(CO)occ1OCc1cccc(F)c1	40.4*	8.7	-7.1	-3.6	5.3
Cc1ccc(NC2c3ncccc3C(=O)N2c2ccccc2C)cc1C (stereo not drawn)	46.7*	13.3	-1.4	-14.8	4.5
O=C(O)CCC(=O)N1N=C(c2ccccc2)CC1c1cccs1 (stereo not drawn)	2.9	10.2	3.7	-15.5	1.5
OC1C2CN3CCN(C2)CC1(Cc1ccccc1)C3 (stereo not drawn)	-4.3	10.0	-0.7	30.0*	-1.0
Cc1ccc(-c2cc(C(=O)NCc3cccnc3)no2)cc1	-17.1	-0.7	-11.9	25.1*	-3.4
CC(=O)C1=C(C)NC(C)=C(C(C)=O)C1c1cccs1	79.3*	1.6	26.7	-6.1	14.1
O=C(O)CSCC(=O)NCc1cccc(C(F)(F)F)c1	0.9	0.3	-5.0	-15.5	40.5*
O=C(Nc1cccc(Cl)c1)c1cnn2cccnc12	24.0	19.7	18.8	-10.6	24.0
O=C(CC(c1ccc(F)cc1)c1ccco1)N1CCOCC1 (stereo not drawn)	58.7*	30.9	2.4	-4.0	42.8*
CCc1ccccc1NC(=O)c1nnn(CC(=O)Nc2cccc(C)c2)c1N	43.2*	-1.9	-9.1	-3.9	-9.6
FC(F)(F)c1cnc(COc2ccc(Cl)cc2Cl)c(Cl)c1	-3.0	3.9	-3.5	-20.5	-7.3
O=S(=O)(/N=C(/c1ccccc1)N1CCCCC1)c1ccccc1	0.0	11.0	9.1	-23.9	3.6
CCCC(=O)Nc1cccc(-c2nc3ccccc3c(=O)o2)c1	-0.7	6.7	-5.4	-24.3	-17.4
O=[N+]([O-])c1cnc2nc(-c3ccncc3)nn2c1O	5.7	7.7	3.4	-2.5	1.6
Oc1ccc(-c2cn3c(n2)SCC3)cc1	-18.2	12.3	-5.2	-22.7	4.6
CCOC(=O)N1CCN(C(=O)CSCC(=O)Nc2nc(-c3ccc(OC)cc3)cs2)CC1	-26.2	-0.8	-9.5	-14.1	-9.9
Cc1ccc(S(=O)(=O)N(C)CC(=O)Nc2ccccc2)cc1	53.4*	23.0	15.3	-1.9	13.7
CC(C)N=C(NS(=O)(=O)NC(=O)c1ccccc1)c1ccccc1	15.1	21.4	8.4	-1.8	9.5
O=C(O)c1cc([N+](=O)[O-])ccc1N1CCCCC1	-14.5	9.3	7.8	-13.9	-4.9
CC(Sc1nnnn1-c1ccccc1)C(=O)Nc1ccc(Cl)cn1 (stereo not drawn)	51.5*	2.2	17.4	-14.1	16.1
SMILES	hK5 inh	FXIIa inh 1536	FXIa inh	Furin inhibitor	Thrombin inh
O=C(Cc1ccc(F)cc1)N/N=C/c1ccncc1	54.8*	36.3	19.5	2.8	29.8
CC(=O)Nc1cc2c(cc1C(=O)c1ccccc1)OCCO2	49.2*	8.7	3.7	-14.3	34.5
CSc1cc(C)n(-c2ccccc2)c(=S)c1C(C)=O	46.1*	17.8	1.8	-11.1	20.2
COc1ccc(C2=NO[C@@H]3C(=O)N(c4ccc(C)cc4C)C(=O)[C@H]23)cc1OC	-13.8	0.3	-7.1	-22.6	-2.6
O=C(O)/C=C/C(=O)Nc1cccnc1	71.8*	11.3	15.7	-17.8	30.6
S=C(NCCN1CCOCC1)Nc1ccc(Cl)cc1	46.5*	14.1	20.3	-12.9	20.1
CC(C)(C)NC(=O)c1cc([N+](=O)[O-])ccc1N1CCCCC1	63.2*	3.3	6.4	-5.1	72.7*
